Measurements: ChEMBL document CHEMBL3526106, “Cytochrome P450 regulation by α-tocopherol in Pxr-null and PXR-humanized mice” (Drug Metab Dispos, 2013)

Experiments:
Design in all cases: dose 500 mg/kg
Details in all cases: in vivo, po
Mus musculus [1] = test: Drug metabolism in male wild type mouse assessed as urinary alpha-carboxyethylhydroxychroman glucuronide level at 500 mg/kg for 7 to 14 days dosed through vitamin E-deficient base diet by UPLC-ESI-QTOFMS method based metabolomics analysis; assay type: ADME, organism-based, Urine
Mus musculus [2] = test: Induction of Cyp4f15 gene expression in male PXR-humanized mouse liver at 500 mg/kg for 7 to 14 days dosed through vitamin E-deficient base diet by qPCR method; assay type: ADME, organism-based
Outline: (§1)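 Male mice (wild-type, Pxr-null, hPXR; NCI-bred) on vitamin E-deficient diet from 3 weeks of age; at 8 weeks half switched to same base diet supplemented with 500 mg/kg DL-α-tocopheryl acetate, rest kept deficient. Livers harvested at 9 and 10 weeks. qPCR: 25 ng cDNA, 150 nM each primer, SYBR Green, triplicate; comparative Ct vs β-actin; fold change enriched vs deficient diet; mean ± SEM, two-tailed unpaired t-test.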

Mus musculus [3] = test: Effect on Ugt1a6b gene expression in wild type mouse liver at 500 mg/kg for 7 to 14 days dosed through vitamin E-deficient base diet by qPCR method; assay type: ADME, organism-based
Outline: (§2)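 Male mice on vitamin E deficient diet, switched at eight weeks to the same diet with 500 mg/kg DL-α-tocopheryl acetate (controls kept deficient); killed at nine or 10 weeks, livers flash frozen. Hepatic mRNA by SYBR Green qPCR with 25 ng cDNA and 150 nM primers, triplicate reactions; comparative threshold cycle method against β-actin, fold change versus deficient diet; mean ± SEM, two-tailed t-test.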

Mus musculus [4] = test: Effect on Ugt1a7c gene expression in male PXR-humanized mouse liver at 500 mg/kg for 7 to 14 days dosed through vitamin E-deficient base diet by qPCR method; assay type: ADME, organism-based; outline: as §2
Mus musculus [5] = test: Effect on Ugt1a6a gene expression in wild type mouse liver at 500 mg/kg for 7 to 14 days dosed through vitamin E-deficient base diet by qPCR method; assay type: ADME, organism-based; outline: as §2
Mus musculus [6] = test: Effect on Ugt1a6a gene expression in male PXR-humanized mouse liver at 500 mg/kg for 7 to 14 days dosed through vitamin E-deficient base diet by qPCR method; assay type: ADME, organism-based; outline: as §2
Mus musculus [7] = test: Effect on Ugt1a6a gene expression in male PXR null mouse liver at 500 mg/kg for 7 to 14 days dosed through vitamin E-deficient base diet by qPCR method; assay type: ADME, organism-based; outline: as §2
Mus musculus [8] = test: Induction of Cyp4f16 gene expression in wild type mouse liver at 500 mg/kg for 7 to 14 days dosed through vitamin E-deficient base diet by qPCR method; assay type: ADME, organism-based; outline: as §1
Mus musculus [9] = test: Drug metabolism in male PXR-humanized mouse assessed as urinary alpha-carboxyethylhydroxychroman glycine level at 500 mg/kg for 7 to 14 days dosed through vitamin E-deficient base diet by UPLC-ESI-QTOFMS method based metabolomics analysis; assay type: ADME, organism-based, Urine
Mus musculus [10] = test: Effect on Ugt1a10 gene expression in male PXR-humanized mouse liver at 500 mg/kg for 7 to 14 days dosed through vitamin E-deficient base diet by qPCR method; assay type: ADME, organism-based; outline: as §2
Mus musculus [11] = test: Effect on Ugt1a10 gene expression in male PXR null mouse liver at 500 mg/kg for 7 to 14 days dosed through vitamin E-deficient base diet by qPCR method; assay type: ADME, organism-based; outline: as §2
Mus musculus [12] = test: Effect on Ugt1a9 gene expression in male PXR-humanized mouse liver at 500 mg/kg for 7 to 14 days dosed through vitamin E-deficient base diet by qPCR method; assay type: ADME, organism-based; outline: as §2
Mus musculus [13] = test: Induction of Cyp4f14 gene expression in wild type mouse liver at 500 mg/kg for 7 to 14 days dosed through vitamin E-deficient base diet by qPCR method; assay type: ADME, organism-based; outline: as §1
Mus musculus [14] = test: Effect on Ugt2b5 gene expression in male PXR null mouse liver at 500 mg/kg for 7 to 14 days dosed through vitamin E-deficient base diet by qPCR method; assay type: ADME, organism-based; outline: as §2
Mus musculus [15] = test: Drug metabolism in male PXR null mouse assessed as urinary alpha-carboxymethylbutylhydroxychroman glucuronide level at 500 mg/kg for 7 to 14 days dosed through vitamin E-deficient base diet by UPLC-ESI-QTOFMS method based metabolomics analysis; assay type: ADME, organism-based, Urine
Mus musculus [16] = test: Induction of Cyp2c39 gene expression in male PXR null mouse liver at 500 mg/kg for 7 to 14 days dosed through vitamin E-deficient base diet by qPCR method; assay type: ADME, organism-based; outline: as §2
Mus musculus [17] = test: Induction of Cyp4f16 gene expression in male PXR null mouse liver at 500 mg/kg for 7 to 14 days dosed through vitamin E-deficient base diet by qPCR method; assay type: ADME, organism-based; outline: as §1
Mus musculus [18] = test: Induction of Cyp4f16 gene expression in male PXR-humanized mouse liver at 500 mg/kg for 7 to 14 days dosed through vitamin E-deficient base diet by qPCR method; assay type: ADME, organism-based; outline: as §1
Mus musculus [19] = test: Effect on Ugt1a1 gene expression in wild type mouse liver at 500 mg/kg for 7 to 14 days dosed through vitamin E-deficient base diet by qPCR method; assay type: ADME, organism-based; outline: as §2
Mus musculus [20] = test: Effect on Ugt2b34 gene expression in wild type mouse liver at 500 mg/kg for 7 to 14 days dosed through vitamin E-deficient base diet by qPCR method; assay type: ADME, organism-based; outline: as §2
Mus musculus [21] = test: Effect on Ugt2b5 gene expression in male PXR-humanized mouse liver at 500 mg/kg for 7 to 14 days dosed through vitamin E-deficient base diet by qPCR method; assay type: ADME, organism-based; outline: as §2
Mus musculus [22] = test: Drug metabolism in male PXR null mouse assessed as urinary alpha-carboxyethylhydroxychroman glucuronide level at 500 mg/kg for 7 to 14 days dosed through vitamin E-deficient base diet by UPLC-ESI-QTOFMS method based metabolomics analysis; assay type: ADME, organism-based, Urine
Mus musculus [23] = test: Effect on Ugt1a10 gene expression in wild type mouse liver at 500 mg/kg for 7 to 14 days dosed through vitamin E-deficient base diet by qPCR method; assay type: ADME, organism-based; outline: as §2
Mus musculus [24] = test: Effect on Ugt2b34 gene expression in male PXR-humanized mouse liver at 500 mg/kg for 7 to 14 days dosed through vitamin E-deficient base diet by qPCR method; assay type: ADME, organism-based; outline: as §2
Mus musculus [25] = test: Drug metabolism in male wild type mouse assessed as urinary alpha-carboxyethylhydroxychroman glycine level at 500 mg/kg for 7 to 14 days dosed through vitamin E-deficient base diet by UPLC-ESI-QTOFMS method based metabolomics analysis; assay type: ADME, organism-based, Urine
Mus musculus [26] = test: Effect on Ugt1a9 gene expression in wild type mouse liver at 500 mg/kg for 7 to 14 days dosed through vitamin E-deficient base diet by qPCR method; assay type: ADME, organism-based; outline: as §2
Mus musculus [27] = test: Induction of Cyp4f18 gene expression in wild type mouse liver at 500 mg/kg for 7 to 14 days dosed through vitamin E-deficient base diet by qPCR method; assay type: ADME, organism-based; outline: as §1
Mus musculus [28] = test: Drug metabolism in male PXR-humanized mouse assessed as urinary alpha-carboxyethylhydroxychroman glucuronide level at 500 mg/kg for 7 to 14 days dosed through vitamin E-deficient base diet by UPLC-ESI-QTOFMS method based metabolomics analysis; assay type: ADME, organism-based, Urine
Outline: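 Male mice from three weeks of age on vitamin E deficient diet; at eight weeks, 24 h predose urine in metabolic cages, then half switched to the same diet supplemented with 500 mg/kg DL-α-tocopheryl acetate. 24 h urine collected at nine and 10 weeks. Urinary metabolites quantitated by UPLC-MRM on triple-quadrupole MS against authentic standards and calibration curves, normalized to urinary creatinine (µmol/mmol creatinine); mean ± SEM, two-tailed unpaired t-test.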

Mus musculus [29] = test: Effect on Ugt1a9 gene expression in male PXR null mouse liver at 500 mg/kg for 7 to 14 days dosed through vitamin E-deficient base diet by qPCR method; assay type: ADME, organism-based; outline: as §2

- Activity (Mus musculus [2]): Not Active
- Activity (Mus musculus [3]): Not Active
- Activity (Mus musculus [4]): Not Active
- Activity (Mus musculus [5]): Not Active
- Activity (Mus musculus [6]): Not Active
- Activity (Mus musculus [7]): Not Active
- Activity (Mus musculus [8]): Not Active
- Activity (Mus musculus [10]): Not Active
- Activity (Mus musculus [11]): Not Active
- Activity (Mus musculus [12]): Not Active
- Activity (Mus musculus [13]): Not Active
- Activity (Mus musculus [14]): Not Active
- Activity (Mus musculus [16]): Not Active
- Activity (Mus musculus [17]): Not Active
- Activity (Mus musculus [18]): Not Active
- Activity (Mus musculus [19]): Not Active
- Activity (Mus musculus [20]): Not Active
- Activity (Mus musculus [21]): Not Active
- Activity (Mus musculus [23]): Not Active
- Activity (Mus musculus [24]): Not Active
- Activity (Mus musculus [26]): Not Active
- Activity (Mus musculus [27]): Not Active
- Activity (Mus musculus [29]): Not Active
Structure (SMILES): CC(=O)Oc1c(C)c(C)c2c(c1C)CCC(C)(CCCC(C)CCCC(C)CCCC(C)C)O2 (racemic) [alpha-TOCHOPHERYL ACETATE]
- Drug metabolism (Mus musculus [1]): metabolite_detected
- Drug metabolism (Mus musculus [9]): metabolite_detected
- Drug metabolism (Mus musculus [15]): metabolite_detected
- Drug metabolism (Mus musculus [22]): metabolite_detected
- Drug metabolism (Mus musculus [25]): metabolite_detected
- Drug metabolism (Mus musculus [28]): metabolite_detected
